≈ marks a conversion by molar mass, not a printed value. Calls of active or inactive are those of the source. No cut-off for these calls is given here.
Assays:
[1] = Selectivity index, ratio of CC50 for African green monkey Vero E6 cells to IC50 for antiviral activity against SARS-CoV-2 NRC-03-nhCoV infected in african green monkey Vero E6 cells; format: toxicity, cell-based, Vero C1008; conditions: read-out: Ratio CC50/IC50
[2] = (§1) Cytotoxicity against African green monkey Vero E6 cells measured after 72 hrs by crystal violet staining based analysis; format: toxicity, cell-based, Vero C1008; conditions: chlorocebus sabaeus, Vero E6 cells
Method in brief: (§2)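 Vero-E6 cells were seeded at 3 × 10^5 cells/mL, grown 24 h at 37 °C with 5% CO2, then given graded compound concentrations in triplicate for 72 h. Stocks were made in 10% DMSO in DMEM. Cells were fixed in 10% formalin, stained with 0.1% crystal violet, dissolved in methanol and read at A570. CC50 was taken by nonlinear regression of log concentration versus normalised response against untreated cells.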

SARS-CoV-2 = assay: Antiviral activity against SARS-CoV-2 NRC-03-nhCoV infected in african green monkey Vero E6 cells assessed as inhibition of viral growth pre-infected cells with virus for 1 hr followed by compound addition for 1 hr and measured after 72 hrs by crystal violet staining based analysis; format: functional, organism-based; conditions: Severe acute respiratory syndrome coronavirus 2, NRC-03-nhCoV, Vero C1008
[3] = molecular target: Replicase polyprotein 1ab (Severe acute respiratory syndrome coronavirus 2) (UniProt P0DTD1); assay: Inhibition of SARS-CoV-2 3CLpro at 10 ug/ml preincubated with enzyme for 30 mins followed by substrate addition and measured after 4 hrs by fluorescence based analysis; conditions: dose 10.0 µg/ml, time 4.5 hrs
Method in brief: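 Recombinant SARS-CoV-2 3CLpro (1.5 ng/μl) was pre-incubated with compound 30 min at RT. Fluorogenic substrate was added to a final 40 μM and incubated 4 h at RT. Fluorescence was read at Ex 360/Em 460 nm. Wells were run in triplicate and blank was subtracted.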

[4] = molecular target: Replicase polyprotein 1ab (Severe acute respiratory syndrome coronavirus 2, UniProt P0DTD1); assay: Inhibition of recombinant SARS CoV-2 PL protease incubated for 2 hrs followed by substrate addition and measured after 1 hr by fluorescence based analysis
[5] = molecular target: Replicase polyprotein 1ab (Severe acute respiratory syndrome coronavirus 2) (UniProt P0DTD1); assay: Inhibition of recombinant SARS CoV-2 PL protease at 25 ug/ml incubated for 2 hrs followed by substrate addition and measured after 1 hr by fluorescence based analysis relative to control; conditions: dose 25.0 µg/ml, time 3.0 hrs
[6] = Aqueous solubility of the compound in PBS buffer at pH 7.4 at 200 uM by microplate reader method; format: physicochemical
Vero C1008 = assay: as §1; format: toxicity, cell-based; conditions: chlorocebus sabaeus, vero c1008, 72 h; method in brief: as §2
[7] = Stability in human microsomes assessed as compound remaining at 1 uM measured after 60 mins in absence of NADPH by LC-MS-MS analysis; format: ADME, Microsome; conditions: read-out: Stability
Method in brief: (§3)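 Compound was incubated in liver microsomes without NADPH. Percent remaining was measured after 60 min.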

[8] = Stability in CD-1 mouse liver microsomes assessed as half life at 1 uM in presence of NADPH by LC-MS-MS analysis; format: ADME, Microsome
[9] = Stability in human liver microsomes assessed as half life at 1 uM in presence of NADPH by LC-MS-MS analysis; format: ADME, Microsome
[10] = Stability in CD-1 mouse liver microsomes assessed as compound remaining at 1 uM measured after 60 mins in absence of NADPH by LC-MS-MS analysis; format: ADME, Microsome; conditions: read-out: Stability; method in brief: as §3

SMILES	inhibition [3]	IC50 [4]	further results
CO[C@@]12C=CC(=O)C[C@@H]1[n+]1c(c(NC(C)(C)C)n3c(-c4ccccc4)c(-c4ccccc4)sc31)CC2.O=S(=O)([O-])C(F)(F)F	inactive	–	selectivity ratio [1]: 0.41; CC50 at 72 h [2]: 89.7 µg/mL; IC50 (SARS-CoV-2): 217 µg/mL
COC(=O)CC1COc2c(cc3c4c2CCCN4CCC3)-c2c(NC(C)(C)C)n3c(-c4ccccc4)c(-c4ccccc4)sc3[n+]21 (stereo not given)	inactive	–	–
COc1ccc2[nH]cc(CCN3C(=O)[C@H](c4nnc(-c5cccc(C(F)(F)F)c5)o4)[C@H](CC(=O)O)COc4ccccc4[C@@H]3C(=O)NC(C)(C)C)c2c1	inactive	1.16 µM	–
CC1=C(c2cccc3c2OCO3)N2C(=N[C@@H]3c4c(ccc5ccccc45)OC[C@@H]3C2(C)C)S1	inactive	72.8 µM	inhibition [5]: 50%
COC(=O)[C@H](Cc1ccc(OC)c(OC)c1)N1CC(c2cc(C)ccc2O)=N[C@@H](Cc2ccc(OC)c(OC)c2)C1=O	inactive	47.8 µM	inhibition [5]: 50%
CC1(C)[C@H]2COc3ccc4ccccc4c3[C@H]2N=C2SC=C(c3ccc(S(=O)(=O)N4CCOCC4)cc3)N21	inactive	0.121 µM	selectivity ratio [1]: 0.64; solubility at 200 µM [6]: 56.1 µM (≈ 30.7 µg/mL); CC50 (Vero C1008): 43.12 µg/mL (≈ 78.7 µM); remaining at 1 h, 1 µM [7]: 119%; t1/2 [8]: 11.2 min; t1/2 [9]: 5.7 min; IC50 (SARS-CoV-2): 67.6 µg/mL (≈ 123 µM); remaining at 1 h, 1 µM [10]: 92%
COC(=O)CC1COc2c(cc3c4c2CCCN4CCC3)-c2c(NC(C)(C)C)n3c(-c4ccc(F)cc4)c(C)sc3[n+]21 (stereo not given)	inactive	5.57 µM	–
COc1ccc2[nH]c3c(c2c1)C[C@]1(OC)CC[C@H]2c4c[nH]c5cccc(c45)CCN2[C@@H]1C3	inactive	32.6 µM	–
COC(=O)[C@@H]1CC2(C(=O)Nc3ccccc32)C2CC[C@@]3(OC)C=CC(=O)C[C@H]3N21 (stereo not given in full)	inactive	10.3 µM	–
Cc1ccc(N)cc1C(=O)N[C@H](C)c1cccc2ccccc12	inactive	–	–
FC(F)(F)Oc1ccc(N/N=C2/C=C[C@@]3(CC2)CC[C@@H]2NCCc4cccc5[nH]c3c2c45)cc1	inactive	27.5 µM	–
C[C@]12C=CC(=O)C[C@H]1N1CCc3cccc4[nH]cc(c34)C1CO2 (stereo not given in full)	inactive	19.7 µM	–
COC(=O)C[C@@H]1COc2ccccc2[C@H](C(=O)NC(C)(C)C)N(CCc2c[nH]c3ccc(OC)cc23)C(=O)[C@@H]1c1nnc(-c2cccc(C(F)(F)F)c2)o1	inactive	–	–
